SMILES strings stand for the structures.

Test [1] deals with Fibroblast growth factor receptor 1 (Homo sapiens) (UniProt P11362). Kind of test: Inhibition of N-terminal GST-tagged human FGFR1 cytoplasmic domain (398 to 822 residues) expressed in baculovirus expression system at […] using FAM-labeled peptide as substrate after 10 mins by mobility shift assay relative to control. An outline of the steps: (§1)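 Caliper mobility-shift kinase assay. Kinase in kinase base buffer was preincubated with compound for 10 min at room temperature. FAM-labelled peptide and ATP at Km were then added, and the reaction ran at 28 °C until quenched with buffer. Screening concentration was 1 µM. Percent inhibition = (max − conversion)/(max − min) × 100, with DMSO as max and a low control as min.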

The target of test [2] is Vascular endothelial growth factor receptor 2 (Homo sapiens) (UniProt P35968). Put plainly: Inhibition of N-terminal GST-tagged human KDR cytoplasmic domain (790 to 1356 residues) expressed in baculovirus expression system at […] using FAM-labeled peptide as substrate after 10 mins by mobility shift assay relative to control. An outline of the steps: as §1
Chain of Vascular endothelial growth factor receptor 2 (Homo sapiens) (P35968 whole entry, the tested form may be a part): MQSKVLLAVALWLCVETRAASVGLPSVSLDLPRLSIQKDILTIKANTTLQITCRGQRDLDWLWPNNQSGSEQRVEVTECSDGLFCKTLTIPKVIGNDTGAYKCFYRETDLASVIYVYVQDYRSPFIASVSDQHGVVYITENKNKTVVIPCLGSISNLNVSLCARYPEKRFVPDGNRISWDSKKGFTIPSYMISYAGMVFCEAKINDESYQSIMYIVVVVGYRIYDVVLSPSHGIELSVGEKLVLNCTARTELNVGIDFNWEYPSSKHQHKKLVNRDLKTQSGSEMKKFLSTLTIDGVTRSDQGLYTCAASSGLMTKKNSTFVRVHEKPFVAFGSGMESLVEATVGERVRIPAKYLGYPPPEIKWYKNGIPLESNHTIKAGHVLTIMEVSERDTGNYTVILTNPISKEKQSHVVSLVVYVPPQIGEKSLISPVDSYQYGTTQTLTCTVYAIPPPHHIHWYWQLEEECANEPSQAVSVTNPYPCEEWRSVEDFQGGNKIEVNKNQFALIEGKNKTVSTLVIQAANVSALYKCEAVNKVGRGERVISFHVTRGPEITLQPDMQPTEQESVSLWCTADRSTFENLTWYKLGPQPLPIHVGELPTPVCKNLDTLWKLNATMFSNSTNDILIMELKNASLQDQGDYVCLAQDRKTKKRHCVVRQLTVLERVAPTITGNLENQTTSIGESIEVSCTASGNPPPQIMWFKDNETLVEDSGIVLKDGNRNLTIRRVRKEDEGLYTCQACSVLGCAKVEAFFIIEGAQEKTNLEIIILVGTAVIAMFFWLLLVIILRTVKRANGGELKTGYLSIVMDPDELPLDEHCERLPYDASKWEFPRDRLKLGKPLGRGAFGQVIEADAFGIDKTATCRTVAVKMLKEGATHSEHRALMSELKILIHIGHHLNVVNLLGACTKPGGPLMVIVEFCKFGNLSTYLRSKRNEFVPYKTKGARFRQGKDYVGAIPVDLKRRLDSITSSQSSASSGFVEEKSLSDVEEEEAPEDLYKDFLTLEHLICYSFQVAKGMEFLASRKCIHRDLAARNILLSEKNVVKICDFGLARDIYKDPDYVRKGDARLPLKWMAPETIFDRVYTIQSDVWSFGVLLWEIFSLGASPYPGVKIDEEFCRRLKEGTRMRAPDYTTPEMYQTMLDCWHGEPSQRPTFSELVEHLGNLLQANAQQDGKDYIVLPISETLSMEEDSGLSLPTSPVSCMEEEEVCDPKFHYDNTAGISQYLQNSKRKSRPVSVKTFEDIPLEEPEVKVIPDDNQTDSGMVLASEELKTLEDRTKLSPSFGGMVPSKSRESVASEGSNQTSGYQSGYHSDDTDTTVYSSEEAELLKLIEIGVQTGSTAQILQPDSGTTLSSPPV

With `COc1ccc(Nc2cc(NC(=O)c3ccc(F)cc3)ncn2)cc1`, the inhibition – broadly, the change of the read-out against control, counted positive when it falls – is 0.5% in test [1] and -3.4% in test [2]. Regarding `O=C(O)CCC(=O)Nc1cc(Nc2cccc(C(=O)O)c2)ncn1`, the inhibition in test [2] is 10.9%. As to `CCOC(=O)CCCC(=O)Nc1cc(Nc2cc(OC)ccc2OC)ncn1`, the inhibition is -9.3% in test [1] and 0.9% in test [2]. For `O=C(Nc1cc(Nc2ccc(Cl)cc2)ncn1)c1ccccc1`, the inhibition is -1.3% in test [1] and -1.4% in test [2]. For `CCOC(=O)CCC(=O)Nc1cc(Nc2ccc(S(N)(=O)=O)cc2)ncn1`, in that order: -3.6% and 7.7%. The matching figures for `CCOc1ccc(Nc2cc(NC(=O)/C=C/c3ccc(OC)cc3)ncn2)cc1`: 0.7% and 20.4%. The matching figures for `CCOc1ccc(Nc2cc(NC(=O)c3ccc(F)cc3)ncn2)cc1`: 5.9% and 5.3%. Regarding `COc1cccc(Nc2cc(NC(=O)c3ccccc3)ncn2)c1`, the inhibition was -6% in test [1] and -0.2% in test [2]. Take `COc1cccc(Nc2cc(NC(=O)c3ccc(F)cc3)ncn2)c1`: the inhibition stood at 4.3% in test [1] and 20.8% in test [2].

In the case of `COc1cccc(Nc2cc(NC(=O)CCC(=O)O)ncn2)c1`, the inhibition in test [1] was determined as 0.5%; in test [2], 12.4%. For the molecule `CCOC(=O)CC(=O)Nc1cc(Nc2ccc(F)cc2)ncn1`, the results for the inhibition in test [1] and in test [2] were -1.1% and 1.7%, respectively.

For `CC(C)OC(=O)CCC(=O)Nc1cc(Nc2ccc(F)cc2)ncn1`, the inhibition in test [1] was -6.5%; in test [2], 2.5%. `O=C(/C=C/c1ccc(F)cc1Br)Nc1cc(Nc2ccc(N3CCOCC3)cc2)ncn1`: the inhibition is -2.8% in test [1] and 0.6% in test [2].

Regarding `COc1ccc(/C=C/C(=O)Nc2cc(N3CCN(C)CC3)ncn2)cc1`, the results for the inhibition in test [1] and in test [2] were -6.1% and 1.7%, respectively. Take `O=C(O)CCC(=O)Nc1cc(Nc2cccc(Br)c2)ncn1`: the inhibition in test [1] is -5.3%; in test [2], 19.2%. As for `CCNc1cc(Nc2cc(OC)ccc2OC)ncn1`, the inhibition is -0.4% in test [1] and 34.5% in test [2]. With `COc1cccc(Nc2cc(Nc3ccc(Cl)cc3)ncn2)c1`, the inhibition in test [1] was -4%; in test [2], 12.8%.

`Fc1ccc(Nc2cc(Nc3ccc(Cl)cc3)ncn2)cc1`: the inhibition in test [1] amounted to 1.8%; in test [2], 6.1%.

On to `Clc1ccc(Nc2cc(Nc3ccc4[nH]ncc4c3)ncn2)cc1`, for which the inhibition in test [1] was -5.3%; in test [2] it was -1.4%. Regarding `Clc1cccc(Nc2cc(Nc3cccc(Br)c3)ncn2)c1`, the inhibition in test [1] was -3.6%; in test [2], 20%. For `CCOC(=O)CCC(=O)Nc1cc(NCCc2cccs2)ncn1`, in test [2], the inhibition is 13.6%. Regarding `CCOC(=O)CCC(=O)Nc1cc(Nc2ccc(Cl)cc2)ncn1`, the inhibition is -3.6% in test [1] and 22.5% in test [2]. As for `Clc1ccc(Nc2cc(Nc3cccc(Cl)c3)ncn2)cc1`, the inhibition in test [1] is -3.4%; in test [2], 7.3%. For `O=C(/C=C/c1ccc(F)cc1Br)Nc1cc(Nc2ccc(Cl)cc2Cl)ncn1`, the inhibition in test [1] was -4.6%; in test [2] it was 15.2%. With `COc1ccc(/C=C/C(=O)Nc2cc(N3CCOCC3)ncn2)cc1`, the inhibition in test [1] is -4.8%; in test [2] it was 7.3%.

Take `CN1CCN(c2cc(NC(=O)/C=C/c3ccc(F)cc3)ncn2)CC1`: the inhibition in test [1] was -6.1%; in test [2] it was 7.7%. As to `CN1CCN(c2ccc(Nc3cc(NC(=O)CCC(=O)O)ncn3)cc2)CC1`, the inhibition in test [2] turned out to be 18.8%.

As for `CCOC(=O)CCC(=O)Nc1cc(Nc2cccc(C(=O)OCC)c2)ncn1`, the values for the inhibition in test [1] and in test [2] were 2.6% and 19.7%, respectively. On to `CCOC(=O)CCC(=O)Nc1cc(Nc2cccc(OC)c2)ncn1`, for which the inhibition in test [1] was -7.1%; in test [2] it was 11.3%. For the molecule `COc1ccc(OC)c(Nc2cc(Nc3cc(OC)ccc3OC)ncn2)c1`, the inhibition in test [1] was -2.7%; in test [2], 13.6%. `CCOC(=O)c1ccc(Nc2cc(Nc3ccc(C(=O)OCC)cc3)ncn2)cc1`: the inhibition was found to be 0% in test [1] and 3.7% in test [2]. `COc1ccc(Nc2cc(NC(=O)/C=C/c3ccc(F)cc3Br)ncn2)c([N+](=O)[O-])c1`: the inhibition in test [1] was -2.3%; in test [2], 11.3%. For `COc1ccc(/C=C/C(=O)Nc2cc(Nc3cccc(Br)c3)ncn2)cc1`, in that order: -5.4% and 8.5%. In the case of `CCOc1ccc(Nc2cc(NC(=O)/C=C/c3ccccc3)ncn2)cc1`, the inhibition in test [1] amounted to 1.5%; in test [2], 0.6%. Take `COc1ccc(Nc2cc(NC(=O)c3ccccc3)ncn2)c([N+](=O)[O-])c1`: the inhibition in test [1] came to 5.2%; in test [2], 8.9%. As for `COc1ccc(OC)c(Nc2cc(Nc3ccc(Cl)cc3)ncn2)c1`, the inhibition in test [1] is -8.2%; in test [2], 6.5%. For the molecule `Clc1ccc(Nc2cc(Nc3ccc(Cl)cc3)ncn2)cc1`, the inhibition is -1.3% in test [1] and 8.5% in test [2]. Turning to `O=C(/C=C/c1ccc(F)cc1)Nc1cc(Nc2ccc(N3CCOCC3)cc2)ncn1`, the inhibition in test [1] is -3.9%; in test [2] it was 1.3%. The matching figures for `CCOC(=O)CCC(=O)Nc1cc(Nc2ccc(C(=O)OCC)cc2)ncn1`: -4.6% and 6.5%. For the molecule `O=C(Nc1cc(Nc2cccc(Cl)c2)ncn1)c1ccc(F)cc1`, the inhibition in test [1] was 4.2%; in test [2] it was -0.6%. As to `COc1cccc(Nc2cc(Nc3cccc(Br)c3)ncn2)c1`, in test [2], the inhibition is 20.5%. Take `COc1ccc(/C=C/C(=O)Nc2cc(Nc3ccc(Cl)cc3Cl)ncn2)cc1`: the inhibition in test [1] is -4%; in test [2], 6.1%. On to `O=C(/C=C/c1ccccc1)Nc1cc(Nc2ccc(N3CCOCC3)cc2)ncn1`, for which the inhibition in test [1] is -0.3%; in test [2] it was -5%. In the case of `CCCC(C)OC(=O)CCC(=O)Nc1cc(Nc2cccc(C(=O)OC(C)CCC)c2)ncn1` (configuration not stated), the results for the inhibition in test [1] and in test [2] were -5% and 4.9%, respectively. Consider `COc1cccc(Nc2cc(NC(=O)/C=C/c3ccccc3)ncn2)c1`, for which the figures for the inhibition in test [1] and in test [2] were -0.4% and 9.3%, respectively. Take `COc1ccc(Nc2cc(NC(=O)/C=C/c3ccccc3)ncn2)c([N+](=O)[O-])c1`: the inhibition in test [1] is -4.9%; in test [2] it was 2.5%. As for `O=C(/C=C/c1ccc(F)cc1)Nc1cc(Nc2ccc(Cl)cc2Cl)ncn1`, the results for the inhibition in test [1] and in test [2] were -2.9% and 2.5%, respectively.

Regarding `COc1ccc(/C=C/C(=O)Nc2cc(Nc3ccc(Cl)cc3)ncn2)cc1`, the values for the inhibition in test [1] and in test [2] were -8.8% and 0.9%, respectively.

Turning to `CCOC(=O)c1c(Nc2cc(NC(=O)CCC(=O)OC(C)C)ncn2)sc2c1CCCC2`, the figures for the inhibition in test [1] and in test [2] were -4.1% and 16.4%, respectively. Take `Cc1ccc(Nc2cc(NC(=O)c3ccc(F)cc3)ncn2)cc1`: the inhibition in test [1] is -4.8%; in test [2], 10.9%. Take `O=C(/C=C/c1ccc(F)cc1)Nc1cc(Nc2ccc(Cl)cc2)ncn1`: the figures for the inhibition in test [1] and in test [2] were 3.1% and 10.1%, respectively.

With `CC(C)OC(=O)CCC(=O)Nc1cc(Nc2ccc(C(=O)OC(C)C)cc2)ncn1`, the values for the inhibition in test [1] and in test [2] were -2.3% and 4.9%, respectively. `O=C(O)CCC(=O)Nc1cc(Nc2cccc(Cl)c2)ncn1`: the inhibition in test [1] is -3.6%; in test [2] it was 0.6%. For the molecule `O=C(Nc1cc(Nc2cccc(Cl)c2)ncn1)c1ccccc1`, the figures for the inhibition in test [1] and in test [2] were -5.8% and -6.2%, respectively. For `CCOC(=O)c1ccc(Nc2cc(NC(=O)CCC(=O)O)ncn2)cc1`, the inhibition in test [1] was -5.4%; in test [2], 4.9%.

As for `O=C(Nc1cc(Nc2ccc(N3CCOCC3)cc2)ncn1)c1ccc(F)cc1`, the results for the inhibition in test [1] and in test [2] were 3.5% and 1.7%, respectively.

Turning to `O=C(O)CCCC(=O)Nc1cc(Nc2ccccc2Br)ncn1`, the inhibition in test [1] is -9.3%; in test [2] it was 16.8%. For the molecule `CN1CCN(c2ccc(Nc3cc(NC(=O)/C=C/c4ccc(F)cc4)ncn3)cc2)CC1`, the inhibition in test [1] is -5.4%; in test [2] it was 21.8%. With `CCOC(=O)CCC(=O)Nc1cc(Nc2ccc(N3CCN(C)CC3)cc2)ncn1`, the inhibition in test [1] is -6.6%; in test [2] it was 4.9%. Take `O=C(Nc1cc(N2CCOCC2)ncn1)c1ccccc1`: the inhibition is -1.8% in test [1] and 10.1% in test [2]. In the case of `CCOc1cccc(Nc2cc(NC(=O)c3ccc(F)cc3)ncn2)c1`, the inhibition in test [1] worked out at 2.2%; in test [2], 6.1%. As to `Clc1cccc(Nc2cc(Nc3cccc(Cl)c3)ncn2)c1`, the figures for the inhibition in test [1] and in test [2] were -9.8% and 0.6%, respectively. Turning to `Fc1ccc(Nc2cc(Nc3ccc(F)cc3)ncn2)cc1`, the inhibition amounted to 0.5% in test [1] and 16.8% in test [2]. As to `O=C(/C=C/c1ccc(F)cc1Br)Nc1cc(N2CCOCC2)ncn1`, the inhibition was -7.1% in test [1] and 5.7% in test [2]. On to `CN1CCN(c2cc(NC(=O)CCCC(=O)O)ncn2)CC1`, for which the figures for the inhibition in test [1] and in test [2] were -2.3% and 13.6%, respectively. For `O=C(/C=C/c1ccccc1)Nc1cc(Nc2ccc(O)cc2)ncn1`, in that order: -3.7% and 1.3%. For `CCCC(C)OC(=O)CCC(=O)Nc1cc(Nc2cccc(Br)c2)ncn1` (configuration not stated), in that order: -4.9% and 14.8%.

Turning to `COc1ccc(Nc2cc(NC(=O)/C=C/c3ccccc3)ncn2)cc1`, the values for the inhibition in test [1] and in test [2] were 8.7% and 9.3%, respectively.
